Assay results reported in ChEMBL document CHEMBL1123181 (J Med Chem, 1986).

Columns and labels:
[1] = target: T1, Angiotensin-converting enzyme (Oryctolagus cuniculus, UniProt P12822); test: In vitro inhibition of Angiotensin I converting enzyme activity at pH 8.5 in rabbit lung; type: tissue-based; conditions: read-out: I50
T1 sequence (P12822 whole entry): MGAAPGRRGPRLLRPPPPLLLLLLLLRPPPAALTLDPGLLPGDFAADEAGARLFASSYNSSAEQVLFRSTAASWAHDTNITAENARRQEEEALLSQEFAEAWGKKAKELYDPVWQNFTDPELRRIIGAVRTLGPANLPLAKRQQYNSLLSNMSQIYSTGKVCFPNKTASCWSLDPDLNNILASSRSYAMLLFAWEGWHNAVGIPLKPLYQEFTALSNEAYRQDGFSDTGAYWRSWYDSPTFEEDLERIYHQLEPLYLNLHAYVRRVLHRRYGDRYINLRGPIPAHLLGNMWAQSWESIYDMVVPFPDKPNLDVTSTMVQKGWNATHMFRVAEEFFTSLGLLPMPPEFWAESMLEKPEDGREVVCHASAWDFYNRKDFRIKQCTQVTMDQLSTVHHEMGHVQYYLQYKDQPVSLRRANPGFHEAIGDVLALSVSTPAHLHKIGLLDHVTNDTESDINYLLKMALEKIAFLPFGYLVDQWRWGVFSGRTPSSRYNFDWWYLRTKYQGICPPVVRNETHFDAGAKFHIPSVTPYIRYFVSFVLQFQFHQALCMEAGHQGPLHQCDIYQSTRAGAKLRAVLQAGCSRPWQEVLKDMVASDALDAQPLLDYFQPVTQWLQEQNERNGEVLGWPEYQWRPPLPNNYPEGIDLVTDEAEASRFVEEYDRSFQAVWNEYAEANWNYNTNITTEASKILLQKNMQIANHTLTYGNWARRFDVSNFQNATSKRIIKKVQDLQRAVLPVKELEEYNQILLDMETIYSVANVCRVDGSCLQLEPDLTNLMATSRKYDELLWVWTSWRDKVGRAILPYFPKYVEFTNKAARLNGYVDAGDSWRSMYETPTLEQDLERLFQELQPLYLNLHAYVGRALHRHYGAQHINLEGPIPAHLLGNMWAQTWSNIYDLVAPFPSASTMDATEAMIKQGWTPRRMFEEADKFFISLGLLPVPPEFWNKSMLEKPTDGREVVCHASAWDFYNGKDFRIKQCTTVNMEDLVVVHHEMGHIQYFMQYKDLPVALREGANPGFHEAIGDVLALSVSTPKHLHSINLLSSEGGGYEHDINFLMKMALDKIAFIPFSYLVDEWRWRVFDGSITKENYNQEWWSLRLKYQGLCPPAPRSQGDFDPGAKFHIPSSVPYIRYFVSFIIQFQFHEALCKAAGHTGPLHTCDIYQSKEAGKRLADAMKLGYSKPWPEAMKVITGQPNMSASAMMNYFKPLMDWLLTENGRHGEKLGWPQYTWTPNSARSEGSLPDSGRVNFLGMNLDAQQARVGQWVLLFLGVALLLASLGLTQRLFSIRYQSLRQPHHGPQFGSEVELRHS

[2] = target: T1, Angiotensin-converting enzyme; test: In vitro inhibition of Angiotensin I converting enzyme activity in rabbit lung; type: tissue-based; conditions: read-out: I50
[3] = target: Angiotensin-converting enzyme (Rattus norvegicus) (UniProt P47820); test: The time to 50% recovery of the angiotensin I response was measured after po administration at 1.5 mg/kg; 20-80
[4] = target: Angiotensin-converting enzyme (Rattus norvegicus) (UniProt P47820); test: Percentage inactivation of the angiotensin I induced vasopressor response in normotensive conscious rats after po administration at dose 1.5 mg/kg; 43-64
[5] = target: T1, Angiotensin-converting enzyme; test: Inhibition of the activity of rabbit lung Angiotensin I converting enzyme
How it was run: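 Rabbit lung acetone-powder ACE, crude and dialyzed. Enzyme was added to substrate ± inhibitor and the reaction stopped with HCl after 10 min. Hippuric acid was extracted into AcOEt and read at 228 nm.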

[6] = target: Angiotensin-converting enzyme (Rattus norvegicus) (UniProt P47820); test: The time to 50% recovery of the angiotensin I response was measured after po administration at 1.5 mg/kg; 10-60
[7] = target: Angiotensin-converting enzyme (Rattus norvegicus) (UniProt P47820); test: Percentage inactivation of the angiotensin I induced vasopressor response in normotensive conscious rats after po administration at dose 1.5 mg/kg; 14-16
[8] = target: Angiotensin-converting enzyme (Rattus norvegicus) (UniProt P47820); test: The time to 50% recovery of the angiotensin I response was measured after po administration at 1.5 mg/kg; 0-30
[9] = target: Angiotensin-converting enzyme (Rattus norvegicus) (UniProt P47820); test: Percentage inactivation of the angiotensin I induced vasopressor response in normotensive conscious rats after po administration at dose 1.5 mg/kg; 0-29
[10] = target: Angiotensin-converting enzyme (Rattus norvegicus) (UniProt P47820); test: The time to 50% recovery of the angiotensin I response was measured after po administration at 1.5 mg/kg
[11] = target: Angiotensin-converting enzyme (Rattus norvegicus) (UniProt P47820); test: Percentage inactivation of the angiotensin I induced vasopressor response in normotensive conscious rats after po administration at dose 1.5 mg/kg; 17-24; conditions: at 1.5 mg/kg
[12] = target: Angiotensin-converting enzyme (Rattus norvegicus) (UniProt P47820); test: The time to 50% recovery of the angiotensin I response was measured after po administration at 0.3 mg/kg
[13] = target: Angiotensin-converting enzyme (Rattus norvegicus) (UniProt P47820); test: Percentage inactivation of the angiotensin I induced vasopressor response in normotensive conscious rats after po administration at dose 0.3 mg/kg; 15-17; conditions: at 0.3 mg/kg
Rattus norvegicus [14] = test: Time taken by the compound to change arterial pressure outside the control area at a dose of 30mg/kg, po; type: functional, Artery
Rattus norvegicus [15] = test: Maximum percent change in mean arterial pressure by the compound over control after po administration at 30 mg/kg dosage; type: functional, Artery
How it was run: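 Spontaneously hypertensive rats kept on a sodium-deficient diet received the agent orally. Value = maximum % change in mean arterial pressure over control. Duration = time outside a control area, defined as the means ±2 SD of arterial pressure and heart rate readings from 45 control rats.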

[16] = target: Angiotensin-converting enzyme (Rattus norvegicus) (UniProt P47820); test: Percentage inactivation of the angiotensin I induced vasopressor response in normotensive conscious rats after po administration at dose 0.058 mg/kg; 65-70
[17] = target: Angiotensin-converting enzyme (Rattus norvegicus) (UniProt P47820); test: Percentage inactivation of the angiotensin I induced vasopressor response in normotensive conscious rats after po administration at dose 1.5 mg/kg; 3-5
[18] = target: Angiotensin-converting enzyme (Rattus norvegicus) (UniProt P47820); test: Percentage inactivation of the angiotensin I induced vasopressor response in normotensive conscious rats after po administration at dose 1.5 mg/kg; 20-34
[19] = target: Angiotensin-converting enzyme (Rattus norvegicus) (UniProt P47820); test: The time to 50% recovery of the angiotensin I response was measured after po administration at 0.30 mg/kg
[20] = target: Angiotensin-converting enzyme (Rattus norvegicus) (UniProt P47820); test: Percentage inactivation of the angiotensin I induced vasopressor response in normotensive conscious rats after po administration at dose 0.08 mg/kg; 80-85
[21] = target: Angiotensin-converting enzyme (Rattus norvegicus) (UniProt P47820); test: The time to 50% recovery of the angiotensin I response was measured after po administration at 0.15 mg/kg; 60-140
[22] = target: Angiotensin-converting enzyme (Rattus norvegicus) (UniProt P47820); test: Percentage inactivation of the angiotensin I induced vasopressor response in normotensive conscious rats after po administration at dose 0.15 mg/kg; 85-96
[23] = target: Angiotensin-converting enzyme (Rattus norvegicus) (UniProt P47820); test: The time to 50% recovery of the angiotensin I response was measured after po administration at 1.5 mg/kg; 20-50
[24] = target: Angiotensin-converting enzyme (Rattus norvegicus) (UniProt P47820); test: Percentage inactivation of the angiotensin I induced vasopressor response in normotensive conscious rats after po administration at dose 1.5 mg/kg; 14-21
[25] = target: Angiotensin-converting enzyme (Rattus norvegicus) (UniProt P47820); test: The time to 50% recovery of the angiotensin I response was measured after po administration at 1.5 mg/kg; 30-50
[26] = target: Angiotensin-converting enzyme (Rattus norvegicus) (UniProt P47820); test: The time to 50% recovery of the angiotensin I response was measured after po administration at 0.15 mg/kg; 10-30
[27] = target: Angiotensin-converting enzyme (Rattus norvegicus) (UniProt P47820); test: Percentage inactivation of the angiotensin I induced vasopressor response in normotensive conscious rats after po administration at dose 1.50 mg/kg; 73-79
[28] = target: Angiotensin-converting enzyme (Rattus norvegicus) (UniProt P47820); test: Percentage inactivation of the angiotensin I induced vasopressor response in normotensive conscious rats after po administration at dose 0.15 mg/kg; 24-49
[29] = target: Angiotensin-converting enzyme (Rattus norvegicus) (UniProt P47820); test: The time to 50% recovery of the angiotensin I response was measured after po administration at 0.15 mg/kg; 30-100
[30] = target: Angiotensin-converting enzyme (Rattus norvegicus) (UniProt P47820); test: Percentage inactivation of the angiotensin I induced vasopressor response in normotensive conscious rats after po administration at dose 0.15 mg/kg; 64-100

Angiotensin-converting enzyme (Rattus norvegicus), sequence (P47820 whole entry, looked up): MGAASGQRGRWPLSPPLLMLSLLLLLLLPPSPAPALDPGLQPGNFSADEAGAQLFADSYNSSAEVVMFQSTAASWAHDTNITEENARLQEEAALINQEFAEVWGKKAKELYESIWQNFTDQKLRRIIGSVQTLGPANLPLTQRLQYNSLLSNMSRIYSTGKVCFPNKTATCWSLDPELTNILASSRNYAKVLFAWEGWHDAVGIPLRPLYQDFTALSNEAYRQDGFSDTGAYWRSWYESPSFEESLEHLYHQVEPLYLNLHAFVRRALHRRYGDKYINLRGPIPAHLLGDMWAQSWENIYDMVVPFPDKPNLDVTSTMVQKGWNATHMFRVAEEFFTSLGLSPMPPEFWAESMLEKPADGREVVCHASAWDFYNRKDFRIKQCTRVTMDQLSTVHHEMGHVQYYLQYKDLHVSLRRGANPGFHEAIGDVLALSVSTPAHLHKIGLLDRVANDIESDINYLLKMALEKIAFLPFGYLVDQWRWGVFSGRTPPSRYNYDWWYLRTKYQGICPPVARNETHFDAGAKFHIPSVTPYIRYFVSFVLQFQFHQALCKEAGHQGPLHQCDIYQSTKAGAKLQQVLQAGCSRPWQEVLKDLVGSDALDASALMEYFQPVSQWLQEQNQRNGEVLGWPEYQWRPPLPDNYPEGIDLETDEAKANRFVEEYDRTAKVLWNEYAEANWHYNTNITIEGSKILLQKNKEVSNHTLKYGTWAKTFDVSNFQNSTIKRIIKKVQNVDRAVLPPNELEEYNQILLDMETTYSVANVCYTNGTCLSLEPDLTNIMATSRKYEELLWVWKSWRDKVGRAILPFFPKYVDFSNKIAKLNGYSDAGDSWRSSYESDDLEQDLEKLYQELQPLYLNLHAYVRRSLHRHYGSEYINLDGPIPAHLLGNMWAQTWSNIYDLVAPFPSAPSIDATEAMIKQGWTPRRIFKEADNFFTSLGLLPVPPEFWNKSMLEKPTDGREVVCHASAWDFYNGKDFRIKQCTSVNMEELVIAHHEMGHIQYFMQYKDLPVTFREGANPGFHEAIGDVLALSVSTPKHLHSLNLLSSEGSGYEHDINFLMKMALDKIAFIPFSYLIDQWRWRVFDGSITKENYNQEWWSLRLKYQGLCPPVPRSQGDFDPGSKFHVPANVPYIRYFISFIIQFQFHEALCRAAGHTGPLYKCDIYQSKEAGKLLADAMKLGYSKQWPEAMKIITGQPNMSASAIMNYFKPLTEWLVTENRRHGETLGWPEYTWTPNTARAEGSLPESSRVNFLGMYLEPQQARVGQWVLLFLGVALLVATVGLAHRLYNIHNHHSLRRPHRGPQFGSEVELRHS

IC50 [1] [µM]	IC50 [2] [µM]	IC50 [5] [µM]	SMILES	other results
0.058	0.047		CC1CSC(=O)[C@@H]2CSCN2C1=O (stereo not given in full)	Duration [3]: 20 min; inhibition [4]: 43%
0.045	0.018		CC1CSC(=O)[C@@H]2Cc3ccccc3CN2C1=O (stereo not given in full)	
	33		CC1SC(=O)[C@@H]2CCCN2C1=O (stereo not given in full)	Duration [10]: 10 min; inhibition [11]: 17%
6.8	27		CC1SC(=O)C(C)N(C2CCCC2)C1=O (stereo not given)	inhibition [17]: 3%
	90		CC1SC(=O)C(C)(C)N(C2CCCC2)C1=O (stereo not given)	Duration [10]: 20 min; inhibition [18]: 20%
0.025	0.012		CC1CSC(=O)CN(C2CC3CCC2C3)C1=O (stereo not given)	Duration [21]: 60 min; inhibition [22]: 85%
21	> 100		CC1SC(=O)C2N(C1=O)C(C)(C)SC2(C)C (stereo not given)	Duration [23]: 20 min; inhibition [24]: 14%
	0.8		C[C@H]1CSC(=O)[C@@H]2Cc3ccccc3CN2C1=O	
0.057	0.15		CC1SC(=O)CN(C2CCCC2)C1=O (stereo not given)	Duration [25]: 30 min; Duration [26]: 10 min; inhibition [27]: 73%; inhibition [28]: 24%
0.017	0.026		C[C@@H]1CSC(=O)[C@@H]2CCCN2C1=O	Duration [29]: 30 min; inhibition [30]: 64%

More lines, now with the values behind:

SMILES	IC50 [1] [µM]	IC50 [2] [µM]	IC50 [5] [µM]	other results
CC1SC(=O)CNC1=O (stereo not given)	1.9	1.9		
CC(S)C(=O)N1CSC[C@H]1C(=O)O (stereo in doubt; 37b(S,R))			0.14	
C[C@@H]1SC(=O)[C@@]2(C)Cc3ccccc3CN2C1=O	> 100	> 100		Duration [6]: 10 min; inhibition [7]: 14%
CC(S)C(=O)N1CSC[C@H]1C(=O)O (stereo in doubt; 37b(R,R))			10	
CC1CSC(=O)C2N(C1=O)C(C)(C)SC2(C)C (stereo not given)	15	50		Duration [8]: 0 min; inhibition [9]: 0%
CC(S)C(=O)N(CC(=O)O)C1CCCC1 (stereo not given)			0.057	
C[C@H]1CSC(=O)[C@@H]2Cc3ccccc3CN2C1=O (mixture of isomers)				Duration [12]: 10 min; inhibition [13]: 15%
CC(=O)S[C@H](C)C(=O)N1CSC[C@H]1C(=O)O			37	
CC(=O)SC(C)C(=O)N(C1CCCC1)C(C)(C)C(=O)O (stereo not given)			95	
C[C@H](CSC(=O)C(C)(C)C)C(=O)N(CC(=O)O)C1CCCC1 [PIVOPRIL]	0.017			Duration (Rattus norvegicus [14]): >24 h; MAP (Rattus norvegicus [15]): -30%; Duration [12]: 60 min; inhibition [16]: 50%
CC(=O)SC(C)C(=O)N(CC(=O)O)c1ccc(C)cc1 (stereo not given)			0.18	
C[C@H](CS)C(=O)N1CCC[C@H]1C(=O)O [CAPTOPRIL]				MAP (Rattus norvegicus [15]): -30%
CC(=O)SC(C)C(=O)N(CC(=O)O)C1CCCC1 (stereo not given)			0.51	
CC(=O)SC(C)C(=O)N(C1CCCC1)C(C)C(=O)O (stereo not given)			6.8	
CC(=O)S[C@@H](C)C(=O)N1CSC[C@H]1C(=O)O			1.7	
CC(S)C(=O)N1C(C(=O)O)C(C)(C)SC1(C)C (stereo not given)			21	
CCOC(=O)[C@H](CCc1ccccc1)N[C@@H](C)C(=O)N1CCC[C@H]1C(=O)O				Duration (Rattus norvegicus [14]): >24 h; MAP (Rattus norvegicus [15]): -38%; Duration [19]: 210 min; inhibition [20]: 50%
CC(S)C(=O)N(C1CCCC1)C(C)C(=O)O (stereo not given)			6.8	
CC(=O)SC(C)C(=O)N1C(C(=O)O)C(C)(C)SC1(C)C (stereo not given)			> 100	
Cc1ccc(N(CC(=O)O)C(=O)C(C)S)cc1 (stereo not given)			0.026	
CC(=O)SC(C)C(=O)N1Cc2ccccc2CC1(C)C(=O)O (stereo not given)			> 100	
